Screens from PubChem.
Most compounds without a hit are left out; they make up all but 4.6% or so of the library.
TAAR1 ag – human TAAR1 agonists, primary screen, Fluo-8 calcium fluorescence, CHO RD-HGA16 cells. vehicle wells 0%, saturating PEA agonist 100%. Trace amine-associated receptor 1 (Homo sapiens), Q96RJ0. AID 624467, 2012. activation, % at 3 µM. actives 0.99% (n = 360,000);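 active = activation above the mean activation of all test compounds in the run plus 3 SD, cut at about 38% in these data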
Target sequence (Q96RJ0 whole entry, looked up): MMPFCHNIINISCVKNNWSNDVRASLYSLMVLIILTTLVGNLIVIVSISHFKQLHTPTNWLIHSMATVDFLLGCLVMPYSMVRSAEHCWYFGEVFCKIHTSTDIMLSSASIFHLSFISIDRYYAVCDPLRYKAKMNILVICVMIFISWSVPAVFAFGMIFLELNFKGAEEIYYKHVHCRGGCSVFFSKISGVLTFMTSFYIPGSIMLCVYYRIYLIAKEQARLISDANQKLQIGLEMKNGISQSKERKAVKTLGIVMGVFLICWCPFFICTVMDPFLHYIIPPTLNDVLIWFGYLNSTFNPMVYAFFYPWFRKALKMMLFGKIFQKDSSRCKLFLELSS
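Assay system – CHO-derived RD-HGA16 cells with stable Gα16 and human TAAR1 · Compound dosing – one-point dosing at 3 µM (nominal) · Incubation – 17-24 h seeding, 75 min 37 °C dye, 30 min RT · Measured by – kinetic Fluo-8 calcium fluorescence · Control set – DMSO vehicle as 0%, PEA at EC100 as 100% · Repeats – single well for each compound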
OX1R antag-1 – antagonists of human orexin 1 receptor (OX1R); inhibition, % at 6.6 µM; actives 1.8% (n = 330,000); AID 485270, 2010; Orexin/Hypocretin receptor type 1 (Homo sapiens), O43613; OX1R-expressing cells, FRET antagonist read-out; in the data active = inhibition mostly above about 38%, no sharp cut-off; inactive = mostly below about 40%
Target sequence (O43613 whole entry, looked up): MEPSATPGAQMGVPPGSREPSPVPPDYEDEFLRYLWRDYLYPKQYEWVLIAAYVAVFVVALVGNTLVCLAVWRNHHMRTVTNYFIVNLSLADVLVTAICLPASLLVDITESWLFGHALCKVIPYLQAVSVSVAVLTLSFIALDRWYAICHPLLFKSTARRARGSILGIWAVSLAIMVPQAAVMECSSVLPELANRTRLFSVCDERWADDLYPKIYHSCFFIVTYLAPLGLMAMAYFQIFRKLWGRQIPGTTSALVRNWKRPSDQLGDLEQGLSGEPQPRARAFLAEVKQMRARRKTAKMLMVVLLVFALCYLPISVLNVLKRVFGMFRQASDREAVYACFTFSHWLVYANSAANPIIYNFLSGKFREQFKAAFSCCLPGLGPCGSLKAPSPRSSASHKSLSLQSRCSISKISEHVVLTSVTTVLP
TAAR1 antagonist – human TAAR1 antagonists, primary screen, Fluo-8 calcium fluorescence, CHO RD-HGA16 cells; actives 1.5% (n = 360,000); antagonist; Trace amine-associated receptor 1 (Homo sapiens), Q96RJ0; AID 624466, 2012; inhibition, % at 3 µM;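 active = inhibition above a per-plate cutoff, the mean inhibition of test compounds on that plate plus 3 SD, cut at about 49% in these data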
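Material: CHO RD-HGA16 cells bearing hTAAR1; compound dosing: one-point dosing, 3 µM nominal final; schedule: dye loading 75 min at 37 °C, then 30 min room temperature; measured by: calcium fluorescence with Fluo-8; control set: vehicle and agonist controls; replication: n of 1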
GPR7 antagonist – GPR7 receptor antagonists, primary screen, cell-based, fluorescence, single concentration | AID 1861, 2009 | inhibition, % at 4.4 µM | Neuropeptides B/W receptor type 1 (Homo sapiens), P48145 | actives 1.1% (n = 290,000) | GPR7-expressing cells, fluorescence antagonist assay; in the data active = inhibition above about 16%, passing the limit was not always enough;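 note: cells stimulated with the agonist NPW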
CHO parental Ca – ATP-evoked calcium signal inhibitors, parental CHO, primary screen, counter-screen for OX1R antagonist project, cell-based, fluorescence, Fluo-8 calcium dye. AID 463079, 2010. inhibition, % at 5.6 µM. parental CHO-K1, ATP-induced calcium, Fluo-8 fluorescence. actives 0.63% (n = 330,000);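 active = inhibition above that plate's mean sample inhibition plus 3 SD, cut at about 26% in these data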
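Assay system – parental CHO cells · Reagent – ATP stimulus · Detection – intracellular calcium via Fluo-8 no-wash fluorescent dye · Evaluation – percent inhibition of ATP-evoked calcium rise, normalized to controls · Controls – ATP wells versus no-ATP DMSO wells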
OX1R antag-2 – OX1R (HCRTR1) antagonists, primary screen, fluorescence, CHO/OX1R cells, Fluo-8 calcium, orexin A | actives 0.43% (n = 330,000) | Fluo-8 calcium fluorescence | inhibition, % at 5 µM | AID 434989, 2010 | Orexin/Hypocretin receptor type 1 (Homo sapiens), O43613;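 active = inhibition above its plate's threshold, mean inhibition of all tested compounds on the plate plus 3 SD, cut at about 37% in these data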
GPR7 antag conf – GPR7 receptor antagonists, confirmation, cell-based, fluorescence, single concentration | inhibition, % at 4.4 µM | shares compounds with GPR7 antagonist | actives 52% (n = 2,400) | GPR7-expressing cells, calcium fluorescence antagonist mode; in the data active = inhibition above about 24%;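 note: stimulated with the GPR7 agonist NPW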
MCHR1 antagonist – MCHR1 antagonists in cells, counter-screen for GPR7 antagonist project, cell-based, fluorescence, human; actives 62% (n = 2,400); MCHR1-expressing cells, fluorescence antagonist assay; inhibition, % at 4.4 µM; AID 2148, 2009; shares compounds with GPR7 antagonist; in the data active = inhibition above about 22%
Each line names hits and unclear results; the compound was inactive in the other large screens (follow-up assays come after a bar, where shown); ! = repeats disagree.

O=C(c1nnsc1S(=O)c1ccc(Cl)cc1)N1CCOCC1 (centres undefined)	GPR7 antagonist 25 (no result: OX1R antag-1, CHO parental Ca, OX1R antag-2) | GPR7 antag conf 37 | MCHR1 antagonist 92
CCN1CCN(C(=O)c2ccc3c(c2)N(Cc2ccc(C)cc2)CCS3)CC1	none (no result: GPR7 antagonist) | MCHR1 antagonist inactive
OC1(c2ccccc2)CCN(Cc2ccccc2)C2CCCCC21 (centres undefined)	GPR7 antagonist 34 | GPR7 antag conf inactive | MCHR1 antagonist inactive
O=S(=O)(NC1CC1)c1ccc(S(=O)(=O)N2CCc3ccccc32)cc1	GPR7 antagonist 22 | GPR7 antag conf inactive | MCHR1 antagonist 29
CN(CC(=O)Nc1cccc(C(F)(F)F)c1)Cc1ccccc1	GPR7 antagonist 26 | GPR7 antag conf 24 | MCHR1 antagonist 35
COc1ccc2c3c(cccc13)OC2=O	none
O=[N+]([O-])c1ccc(NCCNS(=O)(=O)c2ccccc2)cc1	GPR7 antagonist 25.0 | GPR7 antag conf 27.5 | MCHR1 antagonist 32.3
CCc1nc2ccc(C(=O)N3CCN(c4ccc([N+](=O)[O-])cc4)CC3)cc2nc1CC	GPR7 antagonist 29 | GPR7 antag conf 24 | MCHR1 antagonist 86
CCOc1cc2c(cc1C=O)OC(C)C2 (centres undefined)	none
CCOc1ncccc1C(=O)N1CCN(c2cccc(C)c2C)CC1	GPR7 antagonist 28.3 (no result: OX1R antag-1, CHO parental Ca, OX1R antag-2) | GPR7 antag conf inactive | MCHR1 antagonist 34.2
Cc1noc(C)c1C(=O)OCC(=O)c1ccc[nH]1	none
COC(=O)[C@]12CCCCC=C1N(Cc1cccc3ccccc13)C(=O)[C@H](CC(=O)NCC1CCCCC1)C2	none (no result: OX1R antag-1, GPR7 antagonist, CHO parental Ca, OX1R antag-2)
COc1ccc(C(CCNCc2ccc(OC)c(OC)c2)c2ccc(F)cc2)cc1 (centres undefined)	GPR7 antagonist 31 | GPR7 antag conf 52 | MCHR1 antagonist 80
Clc1ccc(-c2noc(CN3CCCC3)n2)cc1	none
Cc1ccccc1CN1C[C@@H]2C[C@@H](c3cn[nH]c3-c3ccc(F)cc3)N3CCC[C@@]23C1=O	none (no result: GPR7 antagonist) | MCHR1 antagonist inactive
CN1CCN(C2=CC3=CC(=C(C#N)C#N)CCC3CC2)CC1 (centres undefined)	GPR7 antagonist 59 (no result: TAAR1 ag, OX1R antag-1, TAAR1 antagonist, CHO parental Ca, OX1R antag-2) | GPR7 antag conf 76 | MCHR1 antagonist 90
CC(C)(C)c1ccc(NC(=O)CN2C(=O)NC(C)(C3CC3)C2=O)cc1 (centres undefined)	none (no result: GPR7 antagonist)
Cc1ccc2c(c1)[C@@H]1CN(C)CC[C@@H]1N2S(=O)(=O)c1ccc([N+](=O)[O-])cc1	OX1R antag-1 44, GPR7 antagonist 29 | GPR7 antag conf inactive | MCHR1 antagonist inactive
O=C(O)c1ccc(Nc2ccc(F)c(F)c2)c([N+](=O)[O-])c1	GPR7 antagonist 35.6 | GPR7 antag conf inactive | MCHR1 antagonist inactive
COc1ccc(S(=O)(=O)N2CCN=C2SCc2cccc(F)c2)cc1	GPR7 antagonist 27 | GPR7 antag conf 27 | MCHR1 antagonist 46
Cc1ccc(Nc2nc(N)nc(CSc3ncccn3)n2)cc1	none
CCN(CC)CCCNc1ccc(-c2nnc(-c3ccc(OCC(C)C)cc3)o2)cn1	GPR7 antagonist 37.6 | GPR7 antag conf inactive | MCHR1 antagonist 47.6
COC(=O)c1sccc1NC(=O)c1cc(-c2cc(C)ccc2C)nc2ccccc12	none
COc1ccc(-c2nc(NC(=O)c3ccco3)sc2C)cc1	none (no result: OX1R antag-1, GPR7 antagonist, CHO parental Ca, OX1R antag-2)
CCCN(CCC)CCOc1cc(C)ccc1C(C)C	GPR7 antagonist 24 | GPR7 antag conf 31 | MCHR1 antagonist inactive
CCOC(=O)c1cc(-c2ccc(OC)cc2F)nc2c1c(C)nn2CCC#N	GPR7 antagonist 29 | GPR7 antag conf 33 | MCHR1 antagonist 23
CCN1CCN(c2oc(COc3ccc(Cl)cc3)nc2C#N)CC1	none
CCN(CC(=O)Nc1c(F)cccc1F)C(=O)c1cc(S(=O)(=O)N(C)C)ccc1N1CCCC1	none (no result: GPR7 antagonist)
CCN(CC)c1ccc(S(=O)(=O)N2CCOCC2)cc1NC(=O)CSC(=S)N1CCCC1	GPR7 antagonist 44 | GPR7 antag conf 24 | MCHR1 antagonist 48
O=S(=O)(NC1c2cccc3cccc(c23)C1N1CCNCC1)c1ccc(Cl)cc1 (centres undefined)	GPR7 antagonist 49 | GPR7 antag conf 48 | MCHR1 antagonist 47
O=C(CSc1nnnn1-c1cccc2c1CCCC2)NC1CCCC1	GPR7 antagonist 34 | GPR7 antag conf inactive | MCHR1 antagonist 26
Cc1c(C#N)c(O)n(C)c(=O)c1N=Nc1ccc(S(N)(=O)=O)cc1	none (no result: OX1R antag-1, CHO parental Ca, OX1R antag-2)
O=C1C2CC=CCC2C(=O)N1c1ccc(NCCc2ccc(O)cc2)c([N+](=O)[O-])c1 (centres undefined)	GPR7 antagonist 31 | GPR7 antag conf 28 | MCHR1 antagonist 55
COc1cc2ccc(C=O)cc2cc1OC	none (no result: OX1R antag-1, GPR7 antagonist, CHO parental Ca, OX1R antag-2)
O=C1C2C3C=CC(C3)C2C(=O)N1c1ccc(-c2nc3ccccc3o2)cc1 (centres undefined)	GPR7 antagonist 40 | GPR7 antag conf inactive | MCHR1 antagonist inactive
CCC(=O)N/N=C/c1ccc(-c2ccc([N+](=O)[O-])cc2)o1	none
CC(=O)NC(c1ccccc1)c1nc(-c2cc(F)cc(F)c2)cs1 (centres undefined)	none (no result: OX1R antag-1, GPR7 antagonist, CHO parental Ca, OX1R antag-2)
O=C(COc1ccc(Br)cc1)NNC(=O)c1cc(S(=O)(=O)N2CCOCC2)ccc1Cl	none (no result: OX1R antag-1, GPR7 antagonist, CHO parental Ca, OX1R antag-2)
CCNC(=O)N1CCN(c2ccc(N3CCN(C(=O)NCC)[C@H](C)C3)c(C)c2)[C@@H](C)C1	none (no result: OX1R antag-1, GPR7 antagonist, CHO parental Ca, OX1R antag-2)
CCCNC(=O)C1(C)CCN(Cc2cccc(OC(=O)c3ccccc3)c2)C1 (centres undefined)	none (no result: OX1R antag-1, GPR7 antagonist, CHO parental Ca, OX1R antag-2)
CCN(CC)S(=O)(=O)c1ccc(N2CCCC2)c(NC(=O)Cc2c(F)cccc2Cl)c1	GPR7 antagonist 31 | GPR7 antag conf 44 | MCHR1 antagonist 41
NC(=O)c1c(N)sc2c1CCCC2	GPR7 antagonist 23 | GPR7 antag conf inactive | MCHR1 antagonist inactive
O=C(N[C@H](C(=O)N1CCC[C@H]1C(=O)NC1CCCC1)c1ccccc1)c1ccc(Cl)cc1Cl	none (no result: OX1R antag-1, GPR7 antagonist, CHO parental Ca, OX1R antag-2)
